CSN inh: CSN deneddylation inhibition; actives 0.38% (n = 360,000); Purified CSN, SCF-Nedd8-OG deneddylation, fluorescence polarization; inhibition, % at 12.5 µM;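 active = pattern-corrected inhibition above about 35%, with an unprinted fluorescence ratio check between 0.5 and 1.5, limit read from the data, passing the limit was not always enough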;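 note: 0% = enzyme with substrate and 100% = substrate without enzyme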
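Test system: purified human Csn5 enzyme expressed in HEK293T cells. Amount: 0.24 nM enzyme. Reagent: SCFSkp2-Nedd8OG substrate at 10 nM final. Schedule: 90 min incubation of compound, enzyme and substrate at room temperature. Detection: fluorescence polarization. Read-out: % inhibition of substrate cleavage by Csn5.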
HNF4A DNA FP: change in binding of human HNF4 alpha to DNA; HNF4a-FITC DNA binding, fluorescence polarization, 1 h; activity change, % at 10 µM; actives 0.3% (n = 360,000); AID 1224865; in the data active = activity change above about 30%, passing the limit was not always enough
Target sequence (P41235 whole entry, looked up): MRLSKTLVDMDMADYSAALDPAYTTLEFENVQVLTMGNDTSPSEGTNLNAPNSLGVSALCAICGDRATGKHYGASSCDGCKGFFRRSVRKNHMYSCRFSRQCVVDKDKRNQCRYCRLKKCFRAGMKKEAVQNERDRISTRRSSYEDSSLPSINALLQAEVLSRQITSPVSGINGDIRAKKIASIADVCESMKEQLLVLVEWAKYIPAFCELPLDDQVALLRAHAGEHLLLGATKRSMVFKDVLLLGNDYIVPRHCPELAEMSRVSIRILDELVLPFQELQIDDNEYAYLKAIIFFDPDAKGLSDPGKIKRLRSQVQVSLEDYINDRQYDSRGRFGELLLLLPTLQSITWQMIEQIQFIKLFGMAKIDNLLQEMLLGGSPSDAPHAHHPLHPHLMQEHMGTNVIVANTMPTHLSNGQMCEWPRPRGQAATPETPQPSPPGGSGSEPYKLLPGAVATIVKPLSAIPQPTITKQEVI
Neddylation inh: cullin neddylation inhibition. P61081+Q13564. TR-FRET cullin neddylation, biochemical. inhibition, % at 25 µM. actives 0.58% (n = 360,000). AID 651699; in the data active = inhibition above about 36%
Rpn11 inh: Rpn11 (human) deubiquitinase inhibition | actives 0.59% (n = 360,000) | O00487 | AID 588493 | human 26S proteasome, Ub4-pepOG fluorescence polarization; 20S core pre-blocked with epoxomicin | inhibition, % at 20 µM;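 active = inhibition at 20 µM, scaled to each plate's controls, above about 33%, limit read from the data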
PREPL inh: inhibits the human prolyl oligopeptidase-like enzyme. Q4J6C6. recombinant PREPL, fluorescence polarization activity-based probe. inhibition, % at 5.96 µM. actives 0.68% (n = 320,000). AID 2751; in the data active = inhibition above about 43%;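 note: 0% = enzyme with DMSO and 100% = wells lacking enzyme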
TbMetRS inhib: Trypanosoma brucei MetRS inhibition | purified T. brucei MetRS, ATP depletion, Kinase-Glo luminescence | inhibition, % at 11.9 µM | actives 0.4% (n = 360,000) | AID 624268;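 active = inhibition above a per-plate cutoff of the control wells' mean inhibition plus 3 SD, cut at about 5.5% in these data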;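 note: 0% = DMSO wells median and 100% = median of wells with control inhibitor compound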
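assay system = parasite MetRS enzyme | timing = 15 min preincubation, 2 h reaction, all 25 °C | evaluation = percent inhibition relative to median high and low control wells | medium = HEPES buffer containing pyrophosphatase, BSA, spermine, DTT | compound = single dose, 11.9 µM final nominal, 0.9% final DMSO | detection = Kinase-Glo luminescence, ATP depletion format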
CSN5 deneddyl: validation of inhibitors of human CSN-mediated cullin deneddylation; shares compounds with CSN inh; Csn5 deneddylation of SCF-Nedd8OG, fluorescence polarization, 90 min; inhibition, % at 16.6 µM; actives 62% (n = 540); in the data active = inhibition above about 50%;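 note: 0% = DMSO with enzyme and 100% = no enzyme wells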
MMP-2 counter: counter-screen for CSN deneddylation inhibitors: human MMP-2 inhibition; shares compounds with CSN inh; recombinant MMP-2, FRET substrate fluorescence, 60 min; inhibition, % at 16.6 µM; actives 33% (n = 540); AID 720655;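 active = corrected plate-normalized z-score of 5 or more, or -5 or less, or inhibition of 15% or more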;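 note: plate controls were DMSO wells with enzyme for no effect and buffer wells lacking MMP-2 for full effect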
Thrombin counter: blocks bovine thrombin in a CSN deneddylation counter-screen. bovine thrombin cleavage of Ub4-pepOG, fluorescence polarization. actives 49% (n = 540). inhibition, % at 16.6 µM. shares compounds with CSN inh;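 active = inhibition at or above a set limit, with a fluorescence interference ratio between 0.5 and a set maximum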
* hit, by the source's call; i = inactive; nt = no result given; + = active, no number. Hits are enriched below; roughly 2.4% of the tested compounds scored in any of these assays.

SMILES | CSN inh | HNF4A DNA FP | Neddylation inh | Rpn11 inh | PREPL inh | TbMetRS inhib | CSN5 deneddyl | MMP-2 counter | Thrombin counter
CCc1ccc(N=C2NC(=O)/C(=C/c3cc(Br)c(OCC(=O)O)c(OC)c3)S2)cc1 | 47* | -24 | 6 | 12 | 16 | 0 | 77* | 7 | -9
O=[N+]([O-])c1ccc(N2N=C(c3ccccc3)CC2c2ccccc2O)cc1 (stereo unspecified) | 56* | 86* | -14 | nt | nt | 0 | 51* | -7 | 59*
O=C(Oc1ccc2c(-c3ccccc3)cc(=O)oc2c1)c1cccs1 | 12 | 2 | 22 | 1 | 17 | -1 | nt | nt | nt
CCN(CC)c1ccc(/C=C2\CCC(/C=N/NC(=O)c3ccc(=O)n(C)c3)=C2N2CCOCC2)cc1 | 69* | 119 | -7 | nt | 14 | 0 | 50 | -32* | 37*
COc1ccc(-c2ncccc2O)cc1 | -3 | 2 | nt | 7 | 0 | -1 | nt | nt | nt
CNC(=O)/C(C#N)=C/c1c(N2CCN(c3ccccc3)CC2)nc2c(C)cccn2c1=O | 2 | 5 | nt | -15 | 16 | -1 | nt | nt | nt
COC1C(CO)OC(n2c3c(Cl)cccc3c3c4c(c5c6cccc(Cl)c6[nH]c5c32)C(=O)NC4=O)C(O)C1O (stereo unspecified) | 80* | 85 | -238 | nt | nt | 0 | 197* | -19 | 5
CSc1ccc(C2C(C#N)=C(N)Oc3c2ccc(=O)c2c(C)oc(C)c32)cc1 (stereo unspecified) | 49* | 31 | -1 | nt | 15 | 0 | 95* | 4 | 15
COc1cc(/C=C2\Oc3cc(O)ccc3C2=O)ccc1O | 40* | 33 | 12 | nt | -52 | 0 | 98* | -7 | 29*
CN(C)c1ccc(/C=C2/C[N+](C)(C)C/C(=C/c3ccc(N(C)C)cc3)C2=O)cc1 | 94* | 19 | -68 | nt | nt | 0 | 3 | -41* | 114*
COc1ccc(CCNC(=O)c2cccn2C)cc1 | 0 | 3 | 5 | -2 | 7 | 0 | nt | nt | nt
CCOc1ccc2nc(N3C(=O)CNC3=S)sc2c1 | 1 | -1 | nt | 5 | 4 | 1 | nt | nt | nt
CCOC(=O)c1cccc(NS(=O)(=O)c2c(C)[nH]c(C)c2C(=O)N2CCCC2)c1 | -2 | 2 | 15 | -4 | 13 | 0 | nt | nt | nt
CC1(C(=O)NS(=O)(=O)c2ccc(F)cc2F)CCN1C(=O)Cc1cccc2ccccc12 (stereo unspecified) | -3 | -5 | 1 | -2 | nt | 0 | nt | nt | nt
S=c1[nH]nc(Nc2cccc(Cl)c2)s1 | 3 | 1 | -1 | -2 | 7 | 0 | nt | nt | nt
COC(=O)c1ccc(Cn2c(C)c(C(=O)NCc3ccc(Cl)c(Cl)c3)sc2=O)o1 | -3 | 4 | 3 | 5 | nt | 2 | nt | nt | nt
O=C(O)CCCCCN1C(=O)/C(=C\c2ccc(-c3ccc(Cl)cc3)o2)SC1=S | 61* | 101 | -4 | nt | -2 | 0 | 74* | 16* | 25*
NS(=O)(=O)c1ccc(-c2ccc(/C=C3\SC(=S)N(C4CCS(=O)(=O)C4)C3=O)o2)cc1 (stereo unspecified) | 70* | 130 | -52 | nt | 3 | 0 | 87* | -46* | 46
O=C(N/N=C\c1ccc([N+](=O)[O-])o1)c1cncc(Br)c1 | 4 | -4 | -5 | -6 | 9 | 1 | nt | nt | nt
O=C(Nc1ccc(Nc2ccncc2)cc1)c1ccc(Nc2ccnc3ccc([N+](=O)[O-])cc23)cc1[N+](=O)[O-] | 54* | 5 | -19 | 4 | 14 | 0 | nt | 36* | -14
COc1ccccc1N1N=C(c2ccc([N+](=O)[O-])cc2)CC1c1ccccc1 (stereo unspecified) | 38* | 47* | -55 | nt | -21 | 0 | 107* | 0 | 25*
CCOC(=O)C1CCCN(C(=O)c2cccc3ccccc23)C1 (stereo unspecified) | 0 | -3 | 1 | -1 | 2 | -1 | nt | nt | nt
CS(=O)(=O)Nc1cccc(NC(=O)c2cccc3c(-c4cccc(C(N)=O)c4)coc23)c1 | -3 | 0 | 11 | 4 | nt | 0 | nt | nt | nt

High-throughput results (PubChem BioAssay)
